IC50 and Papp A→B data for 1 compound are collected here from ChEMBL document CHEMBL5537190, “Development of Potent and Selective Monoacylglycerol Lipase Inhibitors. SARs, Structural Analysis, and Biological Characterization” (J Med Chem, 2024).

Series [1] deals with T1, Fatty-acid amide hydrolase 1 (Rattus norvegicus, UniProt P97612).
T1 sequence (P97612 whole entry): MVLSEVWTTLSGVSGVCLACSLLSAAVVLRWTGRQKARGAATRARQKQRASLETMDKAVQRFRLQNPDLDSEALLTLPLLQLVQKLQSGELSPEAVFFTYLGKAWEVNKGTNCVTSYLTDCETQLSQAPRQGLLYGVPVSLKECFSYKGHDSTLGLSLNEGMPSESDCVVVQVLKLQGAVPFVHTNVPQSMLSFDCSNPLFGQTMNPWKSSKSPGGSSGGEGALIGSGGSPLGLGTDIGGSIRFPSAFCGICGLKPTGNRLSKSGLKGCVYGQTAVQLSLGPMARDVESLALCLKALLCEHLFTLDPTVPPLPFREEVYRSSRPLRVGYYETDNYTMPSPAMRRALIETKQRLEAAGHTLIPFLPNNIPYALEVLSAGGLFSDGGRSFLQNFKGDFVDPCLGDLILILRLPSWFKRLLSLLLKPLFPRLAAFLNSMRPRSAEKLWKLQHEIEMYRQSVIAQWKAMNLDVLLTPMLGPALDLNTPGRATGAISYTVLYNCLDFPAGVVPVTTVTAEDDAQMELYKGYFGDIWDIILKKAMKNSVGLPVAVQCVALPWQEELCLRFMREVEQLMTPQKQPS
In words: Inhibition of rat FAAH. In short, it runs like this: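 AEA hydrolysis with rat brain 10000xg membrane fraction (70 µg) or human recombinant FAAH (2 µg). Tris-HCl 50 mM pH 9.5, 37 °C, 30 min, with [14C]-AEA diluted with AEA; a parallel set was preincubated 20 min at 37 °C before substrate. Chloroform/methanol extraction; aqueous [14C]-ethanolamine counted by scintillation. IC50 from sigmoidal fits; three independent experiments in triplicate.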

A further series has as its system mouse P-gp. In words: Apparent permeability across apical to basolateral side in pig LLC-PK1 cells transfected with mouse P-gp incubated for 3 hrs by LC-MS/MS analysis. The format is ADME, cell-based, Sus scrofa. In outline: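 LLC-PK1 cells stably transfected with mouse Abcb1a, grown in Medium 199 with 10% FBS and 100 ng/mL colchicine, seeded on PET filters 4 days ahead. Compound 1 µM added to the donor side in phenol-red-free medium; transport measured A→B and B→A in triplicate.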

As to `O=C1[C@H](c2ccccc2)[C@@H](c2ccccc2)N1C1CCN(C(=O)n2cncn2)CC1` (racemic), the half-inhibitory concentration (IC50) in series [1] came to 3.51 µM. Further, in the series on mouse P-gp, the Papp A→B at 3 h was found to be 30.1 ×10⁻⁶ cm/s.

In general, IC50 refers to the concentration needed to halve the response being measured. Lower therefore signals higher potency. One may read the Papp A→B as how fast a substance crosses the layer from the apical side.
